pIC50: −log10 of the molar value. Values belong to the compound of their own block, whether it stands above or below them. Calls of active or inactive are those of the source. The calls are words filed in the database; no cut-off is given here.
What was measured:
[1] = molecular target: cGMP-specific 3',5'-cyclic phosphodiesterase (Homo sapiens, UniProt O76074); assay: Inhibition of human PDE5A1 catalytic domain (535 to 860 residues) expressed in Escherichia coli BL21 using 3H-cGMP as substrate after 15 mins by liquid scintillation counting
[2] = Apparent clearance in rat liver microsomes at 0.5 uM; assay type: ADME, microsome; conditions: read-out: CLH(app)
[3] = Intrinsic clearance in rat liver microsomes at 0.5 uM; assay type: ADME, microsome
[4] = Metabolic stability in rat liver microsomes assessed as stability rate constant at 0.5 uM; assay type: ADME, microsome
[5] = Half life in rat liver microsomes at 0.5 uM; assay type: ADME, microsome
[6] = Hepatic extraction ratio in rat liver microsomes at 0.5 uM; assay type: ADME, microsome; conditions: read-out: ERH
[7] = system: Rattus norvegicus; assay: Anti-hypertensive activity in MCT-induced pulmonary hypertension Wistar rat model assessed as reduction in RVHI at 10 mg/kg, po administered for 3 weeks; assay type: functional, organism-based
Procedure, shortened: (§1)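 PAH was induced in rats by monocrotaline (MCT) injection and confirmed after 3 weeks against an untreated control group. Treated groups received oral dosing and were compared with the MCT model group. Read-outs were mean pulmonary artery pressure, right ventricle hypertrophy index, and small pulmonary artery wall thickness as % of external diameter. Data are mean ± S.E.M., n = 6-9/group.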

[8] = system: Rattus norvegicus; assay: Anti-hypertensive activity in MCT-induced pulmonary hypertension Wistar rat model assessed as reduction in wall thickness percentage at 10 mg/kg, po administered for 3 weeks; assay type: functional, organism-based; procedure, shortened: as §1
[9] = molecular target: Cone cGMP-specific 3',5'-cyclic phosphodiesterase subunit alpha' (Homo sapiens, UniProt P51160); assay: Inhibition of PDE6C catalytic domain (1 to 858 residues) (unknown origin) expressed in Escherichia coli BL21 using 3H-cGMP as substrate after 15 mins by liquid scintillation counting
Chain of Cone cGMP-specific 3',5'-cyclic phosphodiesterase subunit alpha' (P51160 whole entry, the tested form may be a part): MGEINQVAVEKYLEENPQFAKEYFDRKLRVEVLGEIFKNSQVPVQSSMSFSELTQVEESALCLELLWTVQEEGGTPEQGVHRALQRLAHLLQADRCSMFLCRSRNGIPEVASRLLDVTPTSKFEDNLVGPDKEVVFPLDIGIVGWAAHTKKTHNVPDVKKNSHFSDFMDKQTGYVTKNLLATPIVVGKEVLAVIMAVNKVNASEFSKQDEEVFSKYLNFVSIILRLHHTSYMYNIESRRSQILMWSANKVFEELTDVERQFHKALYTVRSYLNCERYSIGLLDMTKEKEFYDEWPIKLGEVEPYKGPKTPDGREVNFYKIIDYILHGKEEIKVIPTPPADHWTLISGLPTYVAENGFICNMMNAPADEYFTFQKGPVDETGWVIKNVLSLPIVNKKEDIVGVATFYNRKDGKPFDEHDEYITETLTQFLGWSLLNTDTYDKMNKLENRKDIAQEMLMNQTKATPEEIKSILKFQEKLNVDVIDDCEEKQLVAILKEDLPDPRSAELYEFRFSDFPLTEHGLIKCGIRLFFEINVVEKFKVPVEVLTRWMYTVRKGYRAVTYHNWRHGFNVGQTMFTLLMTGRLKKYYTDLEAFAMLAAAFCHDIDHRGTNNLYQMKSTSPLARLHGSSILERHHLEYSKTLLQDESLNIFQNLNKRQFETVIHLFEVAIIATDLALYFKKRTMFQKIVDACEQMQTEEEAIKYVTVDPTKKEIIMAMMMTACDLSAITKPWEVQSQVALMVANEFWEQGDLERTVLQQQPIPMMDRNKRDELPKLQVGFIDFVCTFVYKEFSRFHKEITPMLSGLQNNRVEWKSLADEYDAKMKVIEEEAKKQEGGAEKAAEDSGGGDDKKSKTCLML

[10] = molecular target: Voltage-gated inwardly rectifying potassium channel KCNH2 (Homo sapiens, UniProt Q12809); assay: Inhibition of human ERG expressed in CHO cells by automated patch clamp assay; assay type: cell-based
[11] = molecular target: 3',5'-cyclic-AMP phosphodiesterase 4D (Homo sapiens, UniProt Q08499); assay: Inhibition of PDE4D2 catalytic domain (86 to 413 residues) (unknown origin) expressed in Escherichia coli BL21 using 3H-cAMP as substrate after 15 mins by liquid scintillation counting
Chain of 3',5'-cyclic-AMP phosphodiesterase 4D (Q08499 whole entry, the tested form may be a part): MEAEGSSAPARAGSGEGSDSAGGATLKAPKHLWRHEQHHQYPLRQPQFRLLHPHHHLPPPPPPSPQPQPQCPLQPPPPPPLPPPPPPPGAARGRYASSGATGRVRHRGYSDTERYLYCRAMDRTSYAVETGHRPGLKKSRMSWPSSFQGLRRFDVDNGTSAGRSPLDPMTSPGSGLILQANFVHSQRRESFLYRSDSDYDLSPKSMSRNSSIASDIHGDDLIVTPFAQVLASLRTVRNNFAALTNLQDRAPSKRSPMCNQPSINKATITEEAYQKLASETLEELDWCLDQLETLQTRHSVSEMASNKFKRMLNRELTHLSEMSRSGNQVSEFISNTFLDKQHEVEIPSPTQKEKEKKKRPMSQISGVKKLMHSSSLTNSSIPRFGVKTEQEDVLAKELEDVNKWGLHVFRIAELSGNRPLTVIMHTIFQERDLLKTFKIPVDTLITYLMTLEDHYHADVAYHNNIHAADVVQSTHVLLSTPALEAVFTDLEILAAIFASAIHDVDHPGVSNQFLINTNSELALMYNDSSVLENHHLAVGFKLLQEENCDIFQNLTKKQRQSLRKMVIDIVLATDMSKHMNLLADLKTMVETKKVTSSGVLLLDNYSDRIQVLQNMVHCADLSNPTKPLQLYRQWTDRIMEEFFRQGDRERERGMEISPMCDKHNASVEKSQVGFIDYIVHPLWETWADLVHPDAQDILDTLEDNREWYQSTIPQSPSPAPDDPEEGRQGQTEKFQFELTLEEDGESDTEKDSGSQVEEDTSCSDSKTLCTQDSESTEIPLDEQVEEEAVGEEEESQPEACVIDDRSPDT

[12] = molecular target: Cytochrome P450 2C9 (Homo sapiens, UniProt P11712); assay: Inhibition of CYP2C9 in human liver microsomes in presence of NADPH; assay type: ADME
Chain of Cytochrome P450 2C9 (P11712 whole entry): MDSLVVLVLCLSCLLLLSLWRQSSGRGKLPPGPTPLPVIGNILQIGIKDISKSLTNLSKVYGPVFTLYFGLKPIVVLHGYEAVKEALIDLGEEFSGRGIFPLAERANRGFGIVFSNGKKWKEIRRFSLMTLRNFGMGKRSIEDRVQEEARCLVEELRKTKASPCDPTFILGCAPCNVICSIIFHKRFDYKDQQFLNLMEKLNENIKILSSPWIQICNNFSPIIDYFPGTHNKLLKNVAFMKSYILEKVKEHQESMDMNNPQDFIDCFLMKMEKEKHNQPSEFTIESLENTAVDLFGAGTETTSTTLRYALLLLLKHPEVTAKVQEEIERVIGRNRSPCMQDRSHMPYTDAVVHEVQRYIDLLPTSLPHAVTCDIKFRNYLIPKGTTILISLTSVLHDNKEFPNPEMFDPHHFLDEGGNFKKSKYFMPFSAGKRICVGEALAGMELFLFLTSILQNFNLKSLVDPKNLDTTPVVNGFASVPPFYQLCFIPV

[13] = system: Rattus norvegicus; assay: Anti-hypertensive activity in MCT-induced pulmonary hypertension Wistar rat model assessed as reduction in wall thickness percentage at 1.25 mg/kg, po administered for 3 weeks; assay type: functional, organism-based; procedure, shortened: as §1
[14] = molecular target: cGMP-dependent 3',5'-cyclic phosphodiesterase (Homo sapiens, UniProt O00408); assay: Inhibition of PDE2A catalytic domain (580 to 919 residues) (unknown origin) expressed in Escherichia coli BL21 using 3H-cGMP as substrate after 15 mins by liquid scintillation counting
Chain of cGMP-dependent 3',5'-cyclic phosphodiesterase (O00408 whole entry, the tested form may be a part): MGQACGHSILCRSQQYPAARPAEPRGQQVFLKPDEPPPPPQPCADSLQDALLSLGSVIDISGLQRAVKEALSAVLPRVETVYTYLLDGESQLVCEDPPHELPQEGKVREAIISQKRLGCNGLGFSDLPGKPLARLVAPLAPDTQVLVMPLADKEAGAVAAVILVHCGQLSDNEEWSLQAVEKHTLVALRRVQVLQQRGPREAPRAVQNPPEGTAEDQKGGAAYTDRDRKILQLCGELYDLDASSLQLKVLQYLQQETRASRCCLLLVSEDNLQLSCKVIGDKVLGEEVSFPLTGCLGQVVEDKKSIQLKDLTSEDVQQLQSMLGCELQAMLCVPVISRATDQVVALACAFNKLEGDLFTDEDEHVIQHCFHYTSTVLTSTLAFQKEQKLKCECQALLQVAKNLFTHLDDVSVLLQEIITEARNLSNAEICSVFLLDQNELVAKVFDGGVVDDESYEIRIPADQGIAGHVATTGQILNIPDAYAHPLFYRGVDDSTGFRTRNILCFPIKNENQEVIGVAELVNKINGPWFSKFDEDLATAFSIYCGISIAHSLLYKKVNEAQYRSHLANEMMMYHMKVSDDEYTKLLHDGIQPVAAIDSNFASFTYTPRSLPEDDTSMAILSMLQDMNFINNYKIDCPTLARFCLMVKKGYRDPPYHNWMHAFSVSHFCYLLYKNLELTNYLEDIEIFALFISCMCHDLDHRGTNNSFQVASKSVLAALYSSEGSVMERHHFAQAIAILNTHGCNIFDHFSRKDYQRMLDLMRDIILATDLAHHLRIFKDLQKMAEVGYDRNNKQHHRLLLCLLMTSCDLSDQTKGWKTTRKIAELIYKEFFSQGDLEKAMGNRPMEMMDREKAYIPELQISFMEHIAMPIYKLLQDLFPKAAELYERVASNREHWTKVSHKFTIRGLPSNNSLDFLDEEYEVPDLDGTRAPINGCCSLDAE

[15] = molecular target: T1, Cytochrome P450 1A2 (Homo sapiens, UniProt P05177); assay: Inhibition of CYP1A2 in human liver microsomes in presence of NADPH; assay type: ADME
T1 sequence (P05177 whole entry): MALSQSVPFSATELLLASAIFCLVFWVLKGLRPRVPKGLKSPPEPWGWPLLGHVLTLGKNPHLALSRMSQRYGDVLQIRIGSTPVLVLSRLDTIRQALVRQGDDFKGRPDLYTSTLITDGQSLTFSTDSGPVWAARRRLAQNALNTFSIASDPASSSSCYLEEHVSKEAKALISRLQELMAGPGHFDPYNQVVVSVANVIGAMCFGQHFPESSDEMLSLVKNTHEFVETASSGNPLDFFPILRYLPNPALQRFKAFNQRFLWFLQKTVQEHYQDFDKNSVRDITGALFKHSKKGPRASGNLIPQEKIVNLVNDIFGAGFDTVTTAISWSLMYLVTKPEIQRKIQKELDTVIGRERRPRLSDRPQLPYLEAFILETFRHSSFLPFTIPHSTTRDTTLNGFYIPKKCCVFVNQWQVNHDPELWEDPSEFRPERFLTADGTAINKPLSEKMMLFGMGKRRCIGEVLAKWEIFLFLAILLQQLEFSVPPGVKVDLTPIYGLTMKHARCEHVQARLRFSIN

[16] = molecular target: Dual 3',5'-cyclic-AMP and -GMP phosphodiesterase 11A (Homo sapiens, UniProt Q9HCR9); assay: Inhibition of PDE11A catalytic domain (588 to 911 residues) (unknown origin) expressed in Escherichia coli BL21 using 3H-cAMP as substrate after 15 mins by liquid scintillation counting
Chain of Dual 3',5'-cyclic-AMP and -GMP phosphodiesterase 11A (Q9HCR9 whole entry, the tested form may be a part): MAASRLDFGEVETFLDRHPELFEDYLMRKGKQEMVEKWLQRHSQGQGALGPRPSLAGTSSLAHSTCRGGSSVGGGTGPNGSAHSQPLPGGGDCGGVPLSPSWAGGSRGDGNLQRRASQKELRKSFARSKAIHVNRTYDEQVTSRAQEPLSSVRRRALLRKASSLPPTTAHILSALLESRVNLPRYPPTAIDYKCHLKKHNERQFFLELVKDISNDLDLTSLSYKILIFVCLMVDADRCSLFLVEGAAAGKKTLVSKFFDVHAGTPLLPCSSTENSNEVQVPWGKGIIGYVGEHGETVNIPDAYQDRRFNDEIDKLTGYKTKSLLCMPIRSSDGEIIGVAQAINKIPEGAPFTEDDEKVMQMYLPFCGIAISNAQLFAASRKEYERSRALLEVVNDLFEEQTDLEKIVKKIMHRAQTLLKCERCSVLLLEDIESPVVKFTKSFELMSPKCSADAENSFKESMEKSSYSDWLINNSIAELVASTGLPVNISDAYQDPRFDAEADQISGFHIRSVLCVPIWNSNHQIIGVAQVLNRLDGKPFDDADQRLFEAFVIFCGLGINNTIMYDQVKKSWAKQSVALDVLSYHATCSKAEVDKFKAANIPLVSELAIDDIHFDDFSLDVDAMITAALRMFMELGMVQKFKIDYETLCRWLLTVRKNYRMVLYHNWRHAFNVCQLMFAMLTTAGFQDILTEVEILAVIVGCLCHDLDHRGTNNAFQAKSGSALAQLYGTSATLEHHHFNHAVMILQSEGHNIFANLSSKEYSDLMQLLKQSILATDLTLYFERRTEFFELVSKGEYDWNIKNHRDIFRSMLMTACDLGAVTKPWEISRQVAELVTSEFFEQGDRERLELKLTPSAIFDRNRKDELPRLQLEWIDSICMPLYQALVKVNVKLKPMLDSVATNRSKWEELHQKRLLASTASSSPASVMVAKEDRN

[17] = system: Rattus norvegicus; assay: Anti-hypertensive activity in MCT-induced pulmonary hypertension Wistar rat model assessed as reduction in RVHI at 1.25 mg/kg, po administered for 3 weeks; assay type: functional, organism-based; procedure, shortened: as §1
[18] = system: Mus musculus; assay: Acute toxicity in KM mouse up to 1.5 g/kg, po administered as single dose measured after 14 days; assay type: organism-based; conditions: in vivo, 1500 mg/kg, 336 h
[19] = system: Rattus norvegicus; assay: Anti-hypertensive activity in MCT-induced pulmonary hypertension Wistar rat model assessed as mean pulmonary artery pressure at 1.25 mg/kg, po administered for 3 weeks (reference value: 52.55 mmHg); assay type: functional; procedure, shortened: as §1
[20] = molecular target: Cytochrome P450 3A4 (Homo sapiens, UniProt P08684); assay: Inhibition of CYP3A4 in human liver microsomes in presence of NADPH; assay type: ADME
Chain of Cytochrome P450 3A4 (P08684 whole entry): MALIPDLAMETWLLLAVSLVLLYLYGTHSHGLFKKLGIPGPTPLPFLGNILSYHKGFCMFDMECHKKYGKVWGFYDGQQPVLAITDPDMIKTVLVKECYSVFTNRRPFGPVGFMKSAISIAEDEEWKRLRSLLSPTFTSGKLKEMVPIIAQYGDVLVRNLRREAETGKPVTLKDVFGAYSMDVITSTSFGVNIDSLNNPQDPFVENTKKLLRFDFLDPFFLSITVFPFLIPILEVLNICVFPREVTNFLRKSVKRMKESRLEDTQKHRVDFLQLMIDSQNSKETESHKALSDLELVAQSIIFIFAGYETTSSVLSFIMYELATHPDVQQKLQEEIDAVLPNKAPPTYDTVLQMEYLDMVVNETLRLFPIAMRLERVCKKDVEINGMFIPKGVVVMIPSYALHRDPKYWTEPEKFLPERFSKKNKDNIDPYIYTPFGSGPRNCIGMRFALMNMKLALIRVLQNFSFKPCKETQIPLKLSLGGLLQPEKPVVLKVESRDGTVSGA

[21] = molecular target: T2, Cytochrome P450 2B6 (Homo sapiens, UniProt P20813); assay: Inhibition of CYP2B6 in human liver microsomes in presence of NADPH; assay type: ADME
T2 sequence (P20813 whole entry): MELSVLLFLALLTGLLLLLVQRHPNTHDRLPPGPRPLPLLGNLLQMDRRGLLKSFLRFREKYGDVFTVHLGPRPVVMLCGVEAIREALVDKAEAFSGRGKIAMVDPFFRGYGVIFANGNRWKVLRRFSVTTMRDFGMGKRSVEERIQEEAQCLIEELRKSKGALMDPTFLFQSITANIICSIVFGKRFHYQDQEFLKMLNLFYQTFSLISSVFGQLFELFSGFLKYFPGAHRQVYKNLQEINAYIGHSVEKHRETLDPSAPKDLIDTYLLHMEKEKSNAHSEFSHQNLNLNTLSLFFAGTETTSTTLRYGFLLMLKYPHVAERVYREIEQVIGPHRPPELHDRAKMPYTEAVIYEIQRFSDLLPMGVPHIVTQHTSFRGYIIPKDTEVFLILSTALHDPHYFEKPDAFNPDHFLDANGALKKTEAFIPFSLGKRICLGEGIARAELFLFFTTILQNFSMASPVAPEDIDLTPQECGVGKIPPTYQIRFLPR

[22] = Protein binding in human plasma at 1 uM after 4 hrs by LC/MS/MS analysis; assay type: ADME, cell-free; conditions: read-out: PPB (converted)
[23] = molecular target: cAMP and cAMP-inhibited cGMP 3',5'-cyclic phosphodiesterase 10A (Homo sapiens, UniProt Q9Y233); assay: Inhibition of PDE10A catalytic domain (449 to 770 residues) (unknown origin) expressed in Escherichia coli BL21 using 3H-cAMP as substrate after 15 mins by liquid scintillation counting
[24] = system: Rattus norvegicus; assay: Anti-hypertensive activity in MCT-induced pulmonary hypertension Wistar rat model assessed as mean pulmonary artery pressure at 10 mg/kg, po administered for 3 weeks (reference value: 52.55 mmHg); assay type: functional; procedure, shortened: as §1
[25] = organism: Homo sapiens; assay: Selectivity ratio of IC50 for PDE11A catalytic domain (588 to 911 residues) (unknown origin) to IC50 for human PDE5A1 catalytic domain (535 to 860 residues)

Structure (SMILES): O=c1c2cc(Br)ccc2oc2c(Cc3ccc4c(c3)OCO4)[nH]c(-c3nccs3)c12
pIC50 [1]: 8.42

Structure (SMILES): O=c1c2cc(Cl)ccc2oc2c(Cc3ccc4c(c3)OCO4)[nH]c(-c3nccs3)c12
pIC50 [1]: 8.02

Structure (SMILES): CCCc1nn(C)c2c(=O)[nH]c(-c3cc(S(=O)(=O)N4CCN(C)CC4)ccc3OCC)nc12 [listing 1 of 2 here]
Activity [7]: Active | Activity [8]: Active

Structure (SMILES): COCCNc1cc(O)c2c(=O)c3c(-c4nccs4)[nH]c(Cc4ccc5c(c4)OCO5)c3oc2c1
CLint scaled at 0.5 µM [2]: 136 to 165 mL/min/kg | pIC50 [9]: 8.92 | pIC50 [10]: < 4.52 | pIC50 [11]: 7.37 | pIC50 [12]: 6.87 | Intrinsic clearance (CLint) [3]: 75.6 to 92 µL/min/mg | Activity [13]: Active | pIC50 [14]: 6.97 | pIC50 [15]: < 5.00 | K [4]: 0.0378 to 0.046 | pIC50 [16]: 7.41 | Activity [17]: Active | Activity [18]: Non-Toxic | Activity [19]: 19.94 mmHg | pIC50 [20]: < 5.00 | pIC50 [21]: < 5.00 | half-life at 0.5 µM [5]: 15.1 to 18.3 min | fraction unbound at 4 h, 1 µM [22]: 0.023 | pIC50 [23]: 7.34

Structure (SMILES): CCCc1nn(C)c2c(=O)[nH]c(-c3cc(S(=O)(=O)N4CCN(C)CC4)ccc3OCC)nc12.O=C(O)CC(O)(CC(=O)O)C(=O)O [SILDENAFIL CITRATE]
Activity [24]: 20.86 mmHg

Structure (SMILES): O=c1c2cc(F)ccc2oc2c(Cc3ccc4c(c3)OCO4)[nH]c(-c3nccs3)c12
pIC50 [1]: 8.39

Structure (SMILES): CCCc1nn(C)c2c(=O)[nH]c(-c3cc(S(=O)(=O)N4CCN(C)CC4)ccc3OCC)nc12 [listing 2 of 2 here]
CLint scaled at 0.5 µM [2]: 463 mL/min/kg | Intrinsic clearance (CLint) [3]: 258.2 µL/min/mg | K [4]: 0.1291 | half-life at 0.5 µM [5]: 5.37 min

Structure (SMILES): O=c1c2cc(Cl)cc(Br)c2oc2c(Cc3ccc4c(c3)OCO4)[nH]c(-c3nccs3)c12
pIC50 [1]: 8.52

Structure (SMILES): COc1c(Cl)ccc2oc3c(Cc4ccc5c(c4)OCO5)[nH]c(-c4nccs4)c3c(=O)c12
pIC50 [1]: 8.17

Structure (SMILES): COc1cccc2oc3c(Cc4ccc5c(c4)OCO5)[nH]c(-c4nccs4)c3c(=O)c12
pIC50 [1]: 8.36

Structure (SMILES): CN1CC(=O)N2[C@H](c3ccc4c(c3)OCO4)c3[nH]c4ccccc4c3C[C@@H]2C1=O
Ratio IC50 [25]: 20

Now from value to compound:

CLint scaled at 0.5 µM [2]: 262 mL/min/kg | Intrinsic clearance (CLint) [3]: 145.6 µL/min/mg | K [4]: 0.0728 | pIC50 [1]: 8.85 | half-life at 0.5 µM [5]: 9.52 min | hepatic extraction ratio at 0.5 µM [6]: 0.83
Structure (SMILES): O=c1c2c(F)cccc2oc2c(Cc3ccc4c(c3)OCO4)[nH]c(-c3nccs3)c12

pIC50 [1]: 9.28
Structure (SMILES): CNc1cc(O)c2c(=O)c3c(-c4nccs4)[nH]c(Cc4ccc5c(c4)OCO5)c3oc2c1

pIC50 [1]: 8.98
Structure (SMILES): O=c1c2c(O)cccc2oc2c(Cc3ccc4c(c3)OCO4)[nH]c(-c3nccs3)c12

pIC50 [1]: 8.63
Structure (SMILES): O=c1c2c(F)cc(Br)cc2oc2c(Cc3ccc4c(c3)OCO4)[nH]c(-c3nccs3)c12

pIC50 [1]: 8.58
Structure (SMILES): O=c1c2ccc(Cl)cc2oc2c(Cc3ccc4c(c3)OCO4)[nH]c(-c3nccs3)c12

pIC50 [1]: 8.62
Structure (SMILES): O=c1c2ccc(F)cc2oc2c(Cc3ccc4c(c3)OCO4)[nH]c(-c3nccs3)c12

pIC50 [1]: 8.58
Structure (SMILES): COc1ccc2c(=O)c3c(-c4nccs4)[nH]c(Cc4ccc5c(c4)OCO5)c3oc2c1

pIC50 [1]: 9.10
Structure (SMILES): O=c1c2c(O)cc(NCCN3CCOCC3)cc2oc2c(Cc3ccc4c(c3)OCO4)[nH]c(-c3nccs3)c12

pIC50 [1]: 8.79
Structure (SMILES): O=c1c2cc(F)cc(F)c2oc2c(Cc3ccc4c(c3)OCO4)[nH]c(-c3nccs3)c12

pIC50 [1]: 8.80
Structure (SMILES): O=c1c2ccc(Br)cc2oc2c(Cc3ccc4c(c3)OCO4)[nH]c(-c3nccs3)c12

pIC50 [1]: 8.68
Structure (SMILES): O=c1c2cccc(Cl)c2oc2c(Cc3ccc4c(c3)OCO4)[nH]c(-c3nccs3)c12

CLint scaled at 0.5 µM [2]: 472 mL/min/kg | Intrinsic clearance (CLint) [3]: 263.4 µL/min/mg | K [4]: 0.1317 | pIC50 [1]: 9.41 | half-life at 0.5 µM [5]: 5.26 min | hepatic extraction ratio at 0.5 µM [6]: 0.9
Structure (SMILES): CN1CCN(CCNc2cc(O)c3c(=O)c4c(-c5nccs5)[nH]c(Cc5ccc6c(c5)OCO6)c4oc3c2)CC1
